Results reported in ChEMBL document CHEMBL1143334, “Peri-substituted hexahydro-indolones as novel, potent and selective human EP3 receptor antagonists” (Bioorg Med Chem Lett, 2009).
Activity calls are given as the source filed them. The calls are words filed in the database; no cut-off is given here.

Biological target: T1, Prostaglandin E2 receptor EP3 subtype (Homo sapiens, UniProt P43115)
T1 sequence (P43115 whole entry): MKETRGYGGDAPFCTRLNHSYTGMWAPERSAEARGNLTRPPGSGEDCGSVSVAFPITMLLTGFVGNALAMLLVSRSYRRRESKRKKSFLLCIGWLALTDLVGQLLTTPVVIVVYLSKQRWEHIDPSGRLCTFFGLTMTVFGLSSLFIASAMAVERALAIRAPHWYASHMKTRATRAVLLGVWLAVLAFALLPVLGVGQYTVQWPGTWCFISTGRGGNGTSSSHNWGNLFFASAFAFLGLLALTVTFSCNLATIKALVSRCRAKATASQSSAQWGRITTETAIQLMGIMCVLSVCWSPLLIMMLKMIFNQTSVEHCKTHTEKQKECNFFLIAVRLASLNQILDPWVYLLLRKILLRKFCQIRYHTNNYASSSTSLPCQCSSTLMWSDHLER
Test: Displacement of [3H]PGE2 from human EP3 receptor
Conditions: not given
Summary of the method: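 Displacement of [3H]-PGE2 from human EP3 receptor membrane preparations was run in buffer. IC50 values come from at least three experiments each.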
`CC12CCCC(/C=C/C(=O)NS(=O)(=O)c3cc(Cl)c(Cl)s3)=C1N(Cc1cccc(Cl)c1)C(=O)C2` (stereo not drawn) showed an IC50 of 2.2 nM. `C[C@]12CCC[C@@H](CCC(=O)NS(=O)(=O)c3cc(F)c(F)cc3F)[C@H]1N(Cc1ccc(F)c(F)c1)C(=O)C2` gave an IC50 of 557 nM. `CC12CCCC(/C=C/C(=O)NS(=O)(=O)c3cc(Cl)c(Cl)s3)=C1N(Cc1ccc(F)cc1)C(=O)C2` (stereo not drawn) gave an IC50 of 3.8 nM. In the case of `COc1cccc(CN2C(=O)CC3(C)CCCC(/C=C/C(=O)NS(=O)(=O)c4cc(F)c(F)cc4F)=C23)c1` (stereo not drawn), the IC50 is reported as 5.6 nM. In the case of `COC(=O)C12CCCC(/C=C/C(=O)NS(=O)(=O)c3ccc(F)c(F)c3)=C1N(Cc1ccc(Cl)cc1Cl)C(=O)C2` (stereo not drawn), the IC50 is reported as 20.6 nM. Work on `CC12CCCC(/C=C/C(=O)NS(=O)(=O)c3cc(Cl)c(Cl)s3)=C1N(Cc1ccc(F)c(F)c1)C(=O)C2` (stereo not drawn) yielded an IC50 of 3.5 nM. With `CC12CCCC(/C=C/C(=O)NS(=O)(=O)c3ccc(Cl)s3)=C1N(Cc1ccc(Cl)cc1Cl)C(=O)C2` (stereo not drawn) the IC50 was 13.4 nM. `CC12CCCC(/C=C/C(=O)NS(=O)(=O)c3cc(F)cc(F)c3)=C1N(Cc1cccc(Cl)c1Cl)C(=O)C2` (stereo not drawn) showed an IC50 of 3.8 nM.

Biological target: T2, Prostaglandin E2 receptor EP3 subtype (Homo sapiens) (UniProt P43115)
T2 sequence (whole entry): T1 sequence (P43115 whole entry)
Test: Ratio of IC50 for human EP3 receptor in presence of 10% human serum to IC50 for human EP3 receptor in buffer
Conditions: not given
Summary of the method: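 Displacement of [3H]-PGE2 from human EP3 membrane preparations was run both with 10% human serum and in buffer alone. Fold-shift is IC50 with serum divided by IC50 in buffer.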
Work on `CC12CCCC(/C=C/C(=O)NS(=O)(=O)c3cc(Cl)c(Cl)s3)=C1N(Cc1cccc(Cl)c1)C(=O)C2` (stereo not drawn) yielded a fold change (FC) of 16.3. With `C[C@]12CCC[C@@H](CCC(=O)NS(=O)(=O)c3cc(F)c(F)cc3F)[C@H]1N(Cc1ccc(F)c(F)c1)C(=O)C2` the fold change (FC) was 25.7. `CC12CCCC(/C=C/C(=O)NS(=O)(=O)c3cc(Cl)c(Cl)s3)=C1N(Cc1ccc(F)cc1)C(=O)C2` (stereo not drawn) showed a fold change (FC) of 3. With `COc1cccc(CN2C(=O)CC3(C)CCCC(/C=C/C(=O)NS(=O)(=O)c4cc(F)c(F)cc4F)=C23)c1` (stereo not drawn) the fold change (FC) was 6.2. Work on `COC(=O)C12CCCC(/C=C/C(=O)NS(=O)(=O)c3ccc(F)c(F)c3)=C1N(Cc1ccc(Cl)cc1Cl)C(=O)C2` (stereo not drawn) yielded a fold change (FC) of 22. Work on `CC12CCCC(/C=C/C(=O)NS(=O)(=O)c3cc(Cl)c(Cl)s3)=C1N(Cc1ccc(F)c(F)c1)C(=O)C2` (stereo not drawn) yielded a fold change (FC) of 17.7. `CC12CCCC(/C=C/C(=O)NS(=O)(=O)c3ccc(Cl)s3)=C1N(Cc1ccc(Cl)cc1Cl)C(=O)C2` (stereo not drawn) gave a fold change (FC) of 6.9. `CC12CCCC(/C=C/C(=O)NS(=O)(=O)c3cc(F)cc(F)c3)=C1N(Cc1cccc(Cl)c1Cl)C(=O)C2` (stereo not drawn) gave a fold change (FC) of 33.7.

System: not listed separately
Test: Metabolic stability in rat liver microsomes after 30 mins
Assay type: ADME, Microsome
Conditions: read-out: Stability
Summary of the method: (§1)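 Compound was incubated 30 min with liver microsomes from each species. Percent parent remaining was measured by LC/MS/MS.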
For `CC12CCCC(/C=C/C(=O)NS(=O)(=O)c3cc(Cl)c(Cl)s3)=C1N(Cc1ccc(F)cc1)C(=O)C2` (stereo not drawn), the remaining at 0.5 h was 50%. `COc1cccc(CN2C(=O)CC3(C)CCCC(/C=C/C(=O)NS(=O)(=O)c4cc(F)c(F)cc4F)=C23)c1` (stereo not drawn) gave a remaining at 0.5 h of 84%. Work on `CC12CCCC(/C=C/C(=O)NS(=O)(=O)c3cc(Cl)c(Cl)s3)=C1N(Cc1ccc(F)c(F)c1)C(=O)C2` (stereo not drawn) yielded a remaining at 0.5 h of 22%. `CC12CCCC(/C=C/C(=O)NS(=O)(=O)c3ccc(Cl)s3)=C1N(Cc1ccc(Cl)cc1Cl)C(=O)C2` (stereo not drawn) gave a remaining at 0.5 h of 68%.

System: not listed separately
Test: Metabolic stability in human liver microsomes after 30 mins
Assay type: ADME, Microsome
Conditions: read-out: Stability
Summary of the method: as §1
Work on `CC12CCCC(/C=C/C(=O)NS(=O)(=O)c3cc(Cl)c(Cl)s3)=C1N(Cc1ccc(F)cc1)C(=O)C2` (stereo not drawn) yielded a remaining at 0.5 h of 74%. Work on `COc1cccc(CN2C(=O)CC3(C)CCCC(/C=C/C(=O)NS(=O)(=O)c4cc(F)c(F)cc4F)=C23)c1` (stereo not drawn) yielded a remaining at 0.5 h of 76%. Compound `CC12CCCC(/C=C/C(=O)NS(=O)(=O)c3cc(Cl)c(Cl)s3)=C1N(Cc1ccc(F)c(F)c1)C(=O)C2` (stereo not drawn) has a remaining at 0.5 h of 80%. Work on `CC12CCCC(/C=C/C(=O)NS(=O)(=O)c3ccc(Cl)s3)=C1N(Cc1ccc(Cl)cc1Cl)C(=O)C2` (stereo not drawn) yielded a remaining at 0.5 h of 75%.

Biological target: Prostaglandin E2 receptor EP4 subtype (Homo sapiens, UniProt P35408)
Sequence (P35408 whole entry): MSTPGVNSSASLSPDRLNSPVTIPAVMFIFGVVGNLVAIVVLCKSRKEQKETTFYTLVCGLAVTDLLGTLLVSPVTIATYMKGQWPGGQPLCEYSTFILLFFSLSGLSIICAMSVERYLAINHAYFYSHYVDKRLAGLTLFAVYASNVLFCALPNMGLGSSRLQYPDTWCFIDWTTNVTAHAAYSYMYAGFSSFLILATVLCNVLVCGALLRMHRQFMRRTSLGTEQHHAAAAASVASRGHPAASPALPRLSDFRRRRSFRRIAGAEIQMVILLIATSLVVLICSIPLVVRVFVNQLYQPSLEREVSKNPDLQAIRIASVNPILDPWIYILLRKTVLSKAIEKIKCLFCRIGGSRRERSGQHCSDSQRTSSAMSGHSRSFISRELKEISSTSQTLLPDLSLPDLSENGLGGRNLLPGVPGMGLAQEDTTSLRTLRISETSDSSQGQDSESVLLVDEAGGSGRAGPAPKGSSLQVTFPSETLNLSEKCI
Test: Binding affinity to human EP4 receptor at 20 uM by radioligand binding assay
Conditions: not given
For `CC12CCCC(/C=C/C(=O)NS(=O)(=O)c3cc(Cl)c(Cl)s3)=C1N(Cc1ccc(F)cc1)C(=O)C2` (stereo not drawn), the Activity was “inactive”.

Species: Homo sapiens
Test: Selectivity of human EP1 receptor over human EP3 receptor
Conditions: not given
For `CC12CCCC(/C=C/C(=O)NS(=O)(=O)c3cc(Cl)c(Cl)s3)=C1N(Cc1ccc(F)cc1)C(=O)C2` (stereo not drawn), the Selectivity ratio was greater than 1000.

Species: Homo sapiens
Test: Selectivity of human EP2 receptor over human EP3 receptor
Conditions: not given
`CC12CCCC(/C=C/C(=O)NS(=O)(=O)c3cc(Cl)c(Cl)s3)=C1N(Cc1ccc(F)cc1)C(=O)C2` (stereo not drawn) showed a Selectivity ratio greater than 1000.

Species: Homo sapiens
Test: Selectivity of human EP4 receptor over human EP3 receptor
Conditions: not given
For `CC12CCCC(/C=C/C(=O)NS(=O)(=O)c3cc(Cl)c(Cl)s3)=C1N(Cc1ccc(F)cc1)C(=O)C2` (stereo not drawn), the Selectivity ratio was greater than 1000.

Species: Homo sapiens
Test: Selectivity of human FP receptor over human EP3 receptor
Conditions: not given
`CC12CCCC(/C=C/C(=O)NS(=O)(=O)c3cc(Cl)c(Cl)s3)=C1N(Cc1ccc(F)cc1)C(=O)C2` (stereo not drawn) showed a Selectivity ratio greater than 1000.

Biological target: T3, Prostaglandin E2 receptor EP1 subtype (Homo sapiens) (UniProt P34995)
T3 sequence (whole entry): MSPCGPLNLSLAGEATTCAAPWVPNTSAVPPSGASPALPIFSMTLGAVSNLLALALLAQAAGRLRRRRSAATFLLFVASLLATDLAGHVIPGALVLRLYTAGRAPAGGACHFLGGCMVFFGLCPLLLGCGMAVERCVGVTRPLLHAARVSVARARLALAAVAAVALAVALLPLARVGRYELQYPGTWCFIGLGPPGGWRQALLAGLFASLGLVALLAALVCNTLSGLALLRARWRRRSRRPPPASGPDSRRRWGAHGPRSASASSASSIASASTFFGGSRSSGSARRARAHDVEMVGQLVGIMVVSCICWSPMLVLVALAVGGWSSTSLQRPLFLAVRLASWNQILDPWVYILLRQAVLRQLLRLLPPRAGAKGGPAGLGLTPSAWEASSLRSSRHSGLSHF
Test: Binding affinity to human EP1 receptor at 20 uM by radioligand binding assay
Conditions: not given
In the case of `CC12CCCC(/C=C/C(=O)NS(=O)(=O)c3cc(Cl)c(Cl)s3)=C1N(Cc1ccc(F)cc1)C(=O)C2` (stereo not drawn), the Activity is reported as “inactive”.

Biological target: Prostaglandin E2 receptor EP2 subtype (Homo sapiens, UniProt P43116)
Sequence (P43116 whole entry): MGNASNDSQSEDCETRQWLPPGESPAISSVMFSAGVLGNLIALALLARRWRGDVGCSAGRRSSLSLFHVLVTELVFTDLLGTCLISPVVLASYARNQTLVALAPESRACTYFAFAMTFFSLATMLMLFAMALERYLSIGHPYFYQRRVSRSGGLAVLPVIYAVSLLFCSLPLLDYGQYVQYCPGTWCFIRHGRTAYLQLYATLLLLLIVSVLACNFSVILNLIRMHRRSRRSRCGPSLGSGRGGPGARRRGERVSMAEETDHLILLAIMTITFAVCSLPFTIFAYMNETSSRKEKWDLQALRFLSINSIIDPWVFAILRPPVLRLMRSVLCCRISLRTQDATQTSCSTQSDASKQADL
Test: Binding affinity to human EP2 receptor at 20 uM by radioligand binding assay
Conditions: not given
For `CC12CCCC(/C=C/C(=O)NS(=O)(=O)c3cc(Cl)c(Cl)s3)=C1N(Cc1ccc(F)cc1)C(=O)C2` (stereo not drawn), the Activity was “inactive”.

Biological target: Prostaglandin F2-alpha receptor (Homo sapiens, UniProt P43088)
Sequence (P43088 whole entry): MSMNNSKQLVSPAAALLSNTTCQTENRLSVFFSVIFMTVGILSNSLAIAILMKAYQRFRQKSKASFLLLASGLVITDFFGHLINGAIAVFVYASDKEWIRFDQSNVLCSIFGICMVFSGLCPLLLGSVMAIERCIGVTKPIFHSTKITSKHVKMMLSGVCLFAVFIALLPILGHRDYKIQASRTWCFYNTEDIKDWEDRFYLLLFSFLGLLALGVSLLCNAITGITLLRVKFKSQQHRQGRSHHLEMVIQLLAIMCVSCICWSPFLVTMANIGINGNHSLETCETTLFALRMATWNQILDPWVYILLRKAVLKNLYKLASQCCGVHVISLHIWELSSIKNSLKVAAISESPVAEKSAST
Test: Binding affinity to human FP receptor by radioligand binding assay
Conditions: not given
Work on `CC12CCCC(/C=C/C(=O)NS(=O)(=O)c3cc(Cl)c(Cl)s3)=C1N(Cc1ccc(F)cc1)C(=O)C2` (stereo not drawn) yielded an IC50 of 27400 nM.

Biological target: T1, Prostaglandin E2 receptor EP3 subtype
Test: Antagonist activity at human EP3 receptor expressed in CHO-K1 cells assessed as reversal of inhibition of forskolin-induced cAMP production
Assay type: functional, cell-based
Conditions: not given
Summary of the method: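 CHO-K1 cells stably expressing human EP3 were exposed to increasing test compound concentrations for 10 min at 37 °C, with 5 μM forskolin plus 5 nM PGE2 present. Read-out was the block of PGE2's inhibition of the forskolin-induced cAMP rise, giving IC50.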
Compound `CC12CCCC(/C=C/C(=O)NS(=O)(=O)c3cc(Cl)c(Cl)s3)=C1N(Cc1ccc(F)c(F)c1)C(=O)C2` (stereo not drawn) has an IC50 of 5.2 nM.
